Common to all, as to type: functional
The test system of assay [1] is Mycobacterium tuberculosis variant bovis. Put plainly: Inhibition of growth of Mycobacterium bovis was determined using microplate alamar blue assay at 100 ug/mL concentration with compound dissolved in DMSO. The gist of the method:
(§1)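 MABA in 7H9GC medium; M. bovis BCG or M. avium ATCC 25291 frozen inocula at 2.5 × 10⁵ CFU/mL final, 100× DMSO stocks diluted into medium. Incubated 6 days, then alamar blue plus 20% Tween-80 added once bacteria-only wells turned pink, read 24 h later by fluorescence. % inhibition = […]. Triplicate wells, three experiments, mean reported.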

Assay [2] has the same test system. Put plainly: Inhibition of growth of Mycobacterium bovis was determined using microplate alamar blue assay at 50 ug/mL concentration with compound dissolved in DMSO. The gist of the method: as §1
Assay [3] has the same test system. The assay is described as follows: Inhibition of growth of Mycobacterium bovis was determined using microplate alamar blue assay at 10 ug/mL concentration with compound dissolved in DMSO. The essentials:
as §1

For assay [4] the test system is unchanged. The assay is described as follows: Minimum inhibitory concentration against Mycobacterium bovis. The gist of the method: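 Alamar blue microplate assay in 7H9GC. BCG or M. avium ATCC 25291 at 2.5 × 10⁵ CFU/mL final, exposed to compound at 100, 50, 10 and 1 µg/mL in triplicate. Reagent added after 6+ days once growth controls turned pink, read after 24 h visually and by fluorescence. MIC₉₀ taken as the lowest concentration giving ~90% growth inhibition.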

Assay [5] shares this test system. Put plainly: Inhibition of growth of Mycobacterium bovis was determined using microplate alamar blue assay at 1 ug/mL concentration with compound dissolved in DMSO. The essentials: as §1
Assay [6] has the same test system. Put plainly: Inhibition of growth of Mycobacterium bovis was determined using microplate alamar blue assay at 0.5-1 ug/mL concentration with compound dissolved in DMSO.

Structures are written as SMILES. ≈ marks a conversion by molar mass, not a printed value.

The values below come from ChEMBL document CHEMBL1140381, “Design and studies of novel 5-substituted alkynylpyrimidine nucleosides as potent inhibitors of mycobacteria” (2005).

On to `CCCCCC#Cc1cn([C@H]2C[C@H](O)[C@@H](CO)O2)c(=O)[nH]c1=O`, for which the inhibition at 100 µg/mL in assay [1] worked out at 60%. Also, in assay [2], the inhibition at 50 µg/mL was found to be 60%.
Turning to `CCCCCCCCC#Cc1cn([C@H]2C[C@H](O)[C@@H](CO)O2)c(=O)nc1N`, in assay [1], the inhibition at 100 µg/mL came out at 90%. Also, the inhibition at 50 µg/mL in assay [2] was 90%. Also, the inhibition at 10 µg/mL in assay [3] was 10%. This compound also showed an MIC90 in assay [4] of 50 µg/mL (≈ 138 µM).
Consider `CCCCCCCCCCC#Cc1cn([C@H]2C[C@H](O)[C@@H](CO)O2)c(=O)nc1N`, for which, in assay [5], the inhibition at 1 µg/mL is 25%. Also, the inhibition at 100 µg/mL in assay [1] was 90%. The inhibition at 50 µg/mL in assay [2] is 90%. Moreover, the inhibition at 10 µg/mL in assay [3] came to 90%. The compound also came in with an MIC90 in assay [4] of 10 µg/mL (≈ 25.5 µM).
As to `CCCCCCCCCCC#Cc1cn([C@H]2C[C@H](O)[C@@H](CO)O2)c(=O)[nH]c1=O`, in assay [5], the inhibition at 1 µg/mL was determined as 25%. In assay [1], the inhibition at 100 µg/mL was determined as 90%. Further, the inhibition at 50 µg/mL in assay [2] was 90%. For the same compound, the inhibition at 10 µg/mL in assay [3] was determined as 70%. This compound also registered an MIC90 in assay [4] of 50 µg/mL (≈ 127 µM).
Consider `CCCCCCCCC#Cc1cn([C@H]2C[C@H](O)[C@@H](CO)O2)c(=O)[nH]c1=O`, for which, in assay [1], the inhibition at 100 µg/mL amounted to 90%. For the same compound, in assay [2], the inhibition at 50 µg/mL was determined as 50%. Besides, the inhibition at 10 µg/mL in assay [3] was 0%. This compound also registered an MIC90 in assay [4] of 100 µg/mL (≈ 274 µM).
With `CCCCCCCCCCCCC#Cc1cn([C@H]2C[C@H](O)[C@@H](CO)O2)c(=O)[nH]c1=O`, the inhibition at 1 µg/mL in assay [5] is 33%. Further, in assay [1], the inhibition at 100 µg/mL is 90%. In addition, the inhibition at 50 µg/mL in assay [2] worked out at 90%. The inhibition at 10 µg/mL in assay [3] was 90%. Further, in assay [4], the MIC90 worked out at 10 µg/mL (≈ 23.8 µM).
Consider `CO[C@H]1/C=C/O[C@@]2(C)Oc3c(C)c(O)c4c(O)c(c(/C=N/N5CCN(C)CC5)c(O)c4c3C2=O)NC(=O)/C(C)=C\C=C\[C@H](C)[C@H](O)[C@@H](C)[C@@H](O)[C@@H](C)[C@H](OC(C)=O)[C@@H]1C` [RIFAMPIN], for which, in assay [4], the MIC90 is 1 µg/mL (≈ 1.22 µM). Further, the Inhibition in assay [6] stood at 100%.
